Drawing on ChEMBL document CHEMBL1122527, “Design, synthesis, and testing of potential antisickling agents. 5. Disubstituted benzoic acids designed for the donor site and proline salicylates designed for the acceptor site” (J Med Chem, 1984), this text covers Concentration, Control value and Ratio for 17 molecules.

Structures are written as SMILES.

Test [1] can be described thus: Evaluated for antisickling activity, and initial HbS concentration was reported, values from different experiments (no. of runs=1). It counts as functional. The method in brief: (§1)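 Hofrichter-type antigelling assay: the compound was made up as its sodium salt (0.18 M stock) in 0.15 M phosphate buffer, pH 7.4, with sodium bicarbonate. It was diluted with buffer and added to HbS (about 35 g % in 0.15 M phosphate), then dithionite (1.06 M stock) was added and the EPR tubes were sealed. Final drug levels were 5, 10, 20 and 40 mM. Initial HbS (g/dL) is the level after drug and dithionite addition, the same in all six tubes of a run.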

Test [2] can be described thus: Control value of dHbS(no. of runs=1). Type of test: functional. The method in brief:
(§2)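 Deoxy-HbS control tube with buffer in place of the compound: HbS in 0.15 M phosphate was deoxygenated with dithionite (1.06 M stock) in a sealed EPR tube. It was spun with each run's set of six tubes, alongside four drug tubes and a 40 mM phenylalanine standard. The value is the HbS solubility in g/dL, used as the denominator of the solubility ratio.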

A short description of test [3]: Evaluated for antisickling activity, and ratio was calculated as solubility HbS (g/dL) / solubility HbS control(g/dL) at a concentration of 10 mM. It counts as functional. The method in brief:
(§3)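 Hofrichter-type antigelling assay. Acids were dissolved as sodium salts (sodium bicarbonate) at 0.18 M stock in 0.15 M phosphate, pH 7.4. Aliquots went into HbS (stock around 35 g%) with dithionite as deoxygenant; EPR tubes were sealed and spun. Final drug was 5, 10, 20 and 40 mM. Each six-tube run held a buffer-only deoxy-HbS control and a 40 mM phenylalanine standard. Ratio = soluble HbS with drug / control (g/dL).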

A short description of test [4]: Evaluated for antisickling activity, and ratio was calculated as solubility HbS (g/dL) / solubility HbS control(g/dL) at a concentration of 20 mM. Type of test: functional. In outline: as §3
A short description of test [5]: Evaluated for antisickling activity, and ratio was calculated as solubility HbS (g/dL) / solubility HbS control(g/dL) at a concentration of 5 mM. Type of test: functional. In outline: as §3
The nature of test [6]: Evaluated for antisickling activity, and ratio was calculated as solubility HbS compound (g/dL) / solubility HbS control(g/dL) at a concentration of 40 mM. It counts as functional. In outline: as §3
Test [7] in a line: Evaluated for antisickling activity, and initial HbS concentration was reported, values from different experiments (no. of runs=2). It counts as functional. In outline: as §1
Test [8] in a line: Control value of dHbS(no. of runs=2). Type of test: functional. In outline: as §2
Test [9] can be described thus: Compound was evaluated for antisickling activity, and initial HbS concentration was reported, values from different experiments (no. of runs=1). It counts as functional. In outline: as §1
Test [10] is described as follows: Compound was evaluated for antisickling activity, and initial HbS concentration was reported, values from different experiments (no. of runs=3). It counts as functional. In outline:
as §1

Test [11] in a line: Control value of dHbS(no. of runs=3). Type of test: functional. In outline:
as §2

The nature of test [12]: Control value of dHbS (no. of runs=2). It counts as functional. The method in brief: as §2
Test [13] in a line: Control value of dHbS (no. of runs=1). Type of test: functional. The method in brief: as §2
A short description of test [14]: Compound was evaluated for antisickling activity, and initial HbS concentration was reported, values from different experiments (no. of runs=1).
Test [15] in a line: Compound was evaluated for antisickling activity, and ratio was calculated as solubility HbS compound (g/dL) / solubility HbS control(g/dL) at a concentration of 40 mM (for 173 assays). It counts as functional. In outline:
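Phenylalanine reference standard at 40 mM, included in every six-tube set of the sealed-tube dithionite-deoxygenated HbS sedimentation solubility assay, pH 7.4 phosphate. Ratio = soluble HbS with Phe / soluble HbS in the buffer control (g/dL). Reported as mean and standard deviation over 173 assays.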

`CC(C)(C)C(=O)N1CCCC1C(=O)O` (stereo unspecified): the Concentration in [1] is 22.9 g/dL. Also, in test [2], the Control value worked out at 16.1 g/dL. The Ratio in test [3] was 1.05; in test [4], 1.05; in test [5], 1.03; in test [6] it was 1.07.

For the molecule `CCCCCCCC(=O)Nc1cc(OCC(=O)O)cc(C(=O)O)c1`, the Concentration in test [1] was 24.3 g/dL. Further, in test [2], the Control value came out at 16.3 g/dL. The Ratio in test [3] was 1.1; in [4] it was 1.23; in test [5] it was 1.04; in test [6], 1.43.

In the case of `O=C(O)COc1cc(NC(=O)c2ccc(Br)cc2)cc(C(=O)O)c1`, in test [1], the Concentration came to 24 g/dL. This molecule also showed a Control value in test [2] of 17.4 g/dL. Also, the Ratio in [3] is 1.08; in [4], 1.24; in [5] it was 1.02; in test [6], 1.32.

The molecule `O=C(O)c1ccccc1OC(=O)C1CCCN1C(=O)CCC(O)c1ccccc1` (stereo unspecified) had a Concentration in [7] of 24.5 g/dL. Also, the Control value in test [8] is 17.6 g/dL. Besides, the Ratio was 0.98 in test [3], 1 in [4], 0.99 in [5] and 1.15 in test [6].

As for `O=C(O)c1ccccc1OC(=O)C1CCCN1C(=O)c1ccccc1` (stereo unspecified), the Concentration in [7] came out at 24.5 g/dL. The same molecule displayed a Control value in test [8] of 17.2 g/dL. Besides, the Ratio in [3] is 1; in test [4], 1.01; in test [5] it was 0.999; in test [6] it was 1.03.

The molecule `O=C(O)c1ccccc1OC(=O)C1CCCN1C(=O)CCc1ccccc1` (stereo unspecified) gave a Concentration in [9] of 23.4 g/dL. Further, the values for the Ratio in [3], in [4] and in [6] were 0.988, 0.983 and 0.951, respectively.

As to `CC(C)(Oc1ccc(CCNC(=O)c2ccc(Cl)cc2)cc1)C(=O)O`, in [10], the Concentration came out at 24.8 g/dL. Besides, the Control value in [11] was 18.2 g/dL. Besides, the Ratio is 0.932 in test [3], 0.981 in [4], 0.954 in test [5] and 1.2 in test [6].

As for `O=C(O)C1CCCN1C(=O)Cc1ccccc1` (stereo unspecified), in test [7], the Concentration came out at 24.5 g/dL. In addition, the Control value in [12] was determined as 17.6 g/dL. The Ratio in test [3] was 1.01; in [4], 1.06; in [5], 1; in test [6] it was 1.13.

For the molecule `O=C(O)COc1cc(NC(=O)c2ccc(Cl)cc2)cc(C(=O)O)c1`, the Control value in test [13] worked out at 17.1 g/dL. In addition, the Ratio in test [3] is 1.16; in [4] it was 1.34; in test [5], 1.07; in test [6], 1.38. This molecule showed a Concentration in test [14] of 24 g/dL.

Take `N[C@@H](Cc1ccccc1)C(=O)O`: in test [7], the Concentration is 24.5 g/dL. Moreover, the Control value in test [8] was 17.3 g/dL. In addition, the Ratio was 1.18 in test [15]; 1.05 in [3]; 1.09 in [4]; 1.04 in [5]; 1.18 in test [6].

In test [1], `O=C(O)c1ccccc1OC(=O)C1CCCN1C(=O)COc1ccccc1` (stereo unspecified) had a Concentration of 24 g/dL. Besides, the Control value in test [2] was 17.1 g/dL. Also, the Ratio in [3] was 1.02; in test [4] it was 1.02; in test [5], 0.987; in [6], 1.08.

Molecule `CC(C)(C)C(=O)N1CCCC1C(=O)Oc1ccccc1C(=O)O` (stereo unspecified) came in with a Concentration in test [1] of 22.9 g/dL. This molecule displayed a Control value in test [2] of 16.5 g/dL. Further, the Ratio was 1 in [3], 1.03 in [4], 0.993 in test [5] and 1.08 in test [6].

For `O=C(O)COc1cc(NC(=O)c2ccc(Cl)c(Cl)c2)cc(C(=O)O)c1`, in test [10], the Concentration was 24.8 g/dL. Besides, the Control value in test [11] is 16.9 g/dL. Moreover, the Ratio in test [3] was 1.19; in [4], 1.35; in test [5], 1.09; in test [6], 1.45.

In test [7], `CC(C)(C)CC(=O)N1CCCC1C(=O)Oc1ccccc1C(=O)O` (stereo unspecified) displayed a Concentration of 28.3 g/dL. Also, in test [8], the Control value came to 17.6 g/dL. Further, the Ratio in test [3] was 1.02; in test [4] it was 0.995; in test [5] it was 0.991; in [6], 1.05.

In turn, `O=C(O)c1ccccc1OC(=O)C1CCCN1C(=O)Cc1ccccc1` (stereo unspecified) displayed a Concentration in test [1] of 24.6 g/dL. Moreover, in test [2], the Control value amounted to 17.1 g/dL. The Ratio in test [3] was 1.03; in test [4], 1.05; in [5], 1.03; in [6], 1.15.

Molecule `CCC(=O)Nc1cc(OCC(=O)O)cc(C(=O)O)c1` yielded a Concentration in test [1] of 24.3 g/dL. In [2], this molecule had a Control value of 16.6 g/dL. Moreover, the Ratio in [3] is 1.03; in [4], 1.07; in [5], 1; in test [6] it was 1.15.

The molecule `O=C(O)COc1cc(NC(=O)c2ccccc2)cc(C(=O)O)c1` yielded a Concentration in test [7] of 23.8 g/dL. The molecule also yielded a Control value in [8] of 17.4 g/dL. Also, the Ratio in [3] is 1.09; in [4] it was 1.16; in test [5], 1.06; in [6], 1.37.
